Our source for the MIC80 values is ChEMBL document CHEMBL1137243, “Design, synthesis, and antifungal activities in vitro of novel tetrahydroisoquinoline compounds based on the structure of lanosterol 14alpha-demethylase (CYP51) of fungi” (2006).

Format in all cases: functional
For one assay, the system named is Candida parapsilosis. As to the kind of experiment: Antifungal activity against Candida parapsilosis after 24 hrs. The note with it: Lodderomyces parapsilosis. The essentials: (§1)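 Broth serial-dilution MIC in 96-well plates per NCCLS recommendations. Medium: RPMI 1640 buffered with 0.165 M MOPS. Strains were from ATCC or clinical isolates. Compounds were dissolved in DMSO and serially diluted in growth medium. Yeasts were incubated at 35 °C, read at 24 h for Candida and 72 h for C. neoformans. MIC is the lowest concentration giving ≥80% growth inhibition versus control (turbidity).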

For another assay, the system named is Aspergillus fumigatus. Description: Antifungal activity against Aspergillus fumigatus after 7 days. The note with it: 168 h. Put shortly:
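Filamentous-fungus MIC was determined by serial dilution in 96-well plates per NCCLS, using RPMI 1640 buffered with 0.165 M MOPS. Strains were ATCC or clinical isolates. Compounds in DMSO were diluted in growth medium. Growth was read at 7 days. MIC is the lowest concentration producing ≥80% inhibition of turbidity compared with control.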

A further assay deals with Microsporum canis. Description: Antifungal activity against Microsporum canis after 7 days. The note with it: 168 h. The essentials: (§2)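 Dermatophytes were tested by NCCLS-based broth serial dilution in 96-well plates. Medium: RPMI 1640 with 0.165 M MOPS. Isolates were from ATCC or clinical sources. Compounds in DMSO were serially diluted in medium. Incubation was at 28 °C with the read at 7 days. MIC is the lowest concentration giving ≥80% turbidity reduction relative to the growth control.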

A further assay relates to Candida albicans. Description: Antifungal activity against Candida albicans after 24 hrs. Put shortly: as §1
The next assay relates to Cryptococcus neoformans. As to the kind of experiment: Antifungal activity against Cryptococcus neoformans after 72 hrs. Put shortly:
as §1

The test system of a further assay is Trichophyton rubrum. As to the kind of experiment: Antifungal activity against Trichophyton rubrum after 7 days. The note with it: 168 h. The essentials:
as §2

Values after ≈ are worked out from the molar mass of the structure shown.

As to `CCCCCCCCCCCCCCN1CCc2cc(O)c(O)cc2C1`, the MIC80 against Candida parapsilosis is 50 µg/mL (≈ 138 µM); in the assay on Aspergillus fumigatus it was > 200 µg/mL; in the assay with Microsporum canis, 12.5 µg/mL (≈ 34.6 µM); against Candida albicans, 50 µg/mL (≈ 138 µM); with Cryptococcus neoformans it was 6.25 µg/mL (≈ 17.3 µM); against Trichophyton rubrum, 25 µg/mL (≈ 69.1 µM).

In the case of `CCCCCCCCCCCCCCCCN1CCc2cc(O)c(O)cc2C1`, the MIC80 in the assay on Candida parapsilosis is 100 µg/mL (≈ 257 µM); in the assay with Aspergillus fumigatus, 200 µg/mL (≈ 513 µM); against Microsporum canis, > 200 µg/mL; in the assay with Candida albicans, > 200 µg/mL; with Cryptococcus neoformans, 100 µg/mL (≈ 257 µM); with Trichophyton rubrum, 200 µg/mL (≈ 513 µM).

Take `CCCCCCCCN1CCc2cc(O)c(O)cc2C1`: the MIC80 is 100 µg/mL (≈ 360 µM) in the assay with Candida parapsilosis; > 200 µg/mL in the assay with Aspergillus fumigatus; 50 µg/mL (≈ 180 µM) in the assay on Microsporum canis; > 200 µg/mL in the assay on Candida albicans; 100 µg/mL (≈ 360 µM) in the assay on Cryptococcus neoformans; 50 µg/mL (≈ 180 µM) against Trichophyton rubrum.

As to `CCCCCN1CCc2cc(O)c(O)cc2C1`, the MIC80 against Candida parapsilosis is 100 µg/mL (≈ 425 µM); against Aspergillus fumigatus it was > 200 µg/mL; in the assay on Microsporum canis it was > 200 µg/mL; in the assay on Candida albicans, > 200 µg/mL; with Cryptococcus neoformans, 100 µg/mL (≈ 425 µM); with Trichophyton rubrum, > 200 µg/mL.

With `CCCCCCCCCCN1CCc2cc(O)c(O)cc2C1`, the MIC80 in the assay on Candida parapsilosis was determined as 12.5 µg/mL (≈ 40.9 µM); with Aspergillus fumigatus, 50 µg/mL (≈ 164 µM); against Microsporum canis, 12.5 µg/mL (≈ 40.9 µM); in the assay on Candida albicans, 100 µg/mL (≈ 327 µM); in the assay with Cryptococcus neoformans, 3.12 µg/mL (≈ 10.2 µM); against Trichophyton rubrum, 3.12 µg/mL (≈ 10.2 µM).

For `CCCCCCCN1CCc2cc(O)c(O)cc2C1`, the MIC80 against Candida parapsilosis is 100 µg/mL (≈ 380 µM); against Aspergillus fumigatus it was > 200 µg/mL; with Microsporum canis, > 200 µg/mL; in the assay with Candida albicans, > 200 µg/mL; with Cryptococcus neoformans, 100 µg/mL (≈ 380 µM); in the assay with Trichophyton rubrum, > 200 µg/mL.

As for `OC(Cn1cncn1)(Cn1cncn1)c1ccc(F)cc1F` [FLUCONAZOLE], the MIC80 was 50 µg/mL (≈ 163 µM) with Candida parapsilosis; > 200 µg/mL against Aspergillus fumigatus; 100 µg/mL (≈ 327 µM) with Microsporum canis; 1.56 µg/mL (≈ 5.1 µM) with Candida albicans; 6.25 µg/mL (≈ 20.4 µM) in the assay with Cryptococcus neoformans; 25 µg/mL (≈ 81.6 µM) in the assay with Trichophyton rubrum.

For the compound `CCCCCCCCCN1CCc2cc(O)c(O)cc2C1`, the MIC80 in the assay with Candida parapsilosis was 25 µg/mL (≈ 85.8 µM); in the assay on Aspergillus fumigatus it was 200 µg/mL (≈ 686 µM); against Microsporum canis, 50 µg/mL (≈ 172 µM); in the assay on Candida albicans, 200 µg/mL (≈ 686 µM); against Cryptococcus neoformans, 25 µg/mL (≈ 85.8 µM); with Trichophyton rubrum, 12.5 µg/mL (≈ 42.9 µM).

Consider `CCCCCCN1CCc2cc(O)c(O)cc2C1`, for which the MIC80 against Candida parapsilosis was 100 µg/mL (≈ 401 µM); against Aspergillus fumigatus, > 200 µg/mL; against Microsporum canis it was > 200 µg/mL; with Candida albicans it was > 200 µg/mL; against Cryptococcus neoformans, 100 µg/mL (≈ 401 µM); in the assay with Trichophyton rubrum it was > 200 µg/mL.

For the compound `CCCCCCCCCCCCN1CCc2cc(O)c(O)cc2C1`, the MIC80 with Candida parapsilosis was found to be 50 µg/mL (≈ 150 µM); with Aspergillus fumigatus it was 50 µg/mL (≈ 150 µM); against Microsporum canis it was 12.5 µg/mL (≈ 37.5 µM); with Candida albicans, 50 µg/mL (≈ 150 µM); against Cryptococcus neoformans, 6.25 µg/mL (≈ 18.7 µM); with Trichophyton rubrum it was 12.5 µg/mL (≈ 37.5 µM).
